# In the RNAGym collection of RNA variant scans (doi:10.1126/science.aae0568):
# This sample holds only a part of the variants without activity.
# B1: tRNA (parent)
# chain: GUUCCGUUGGCGUAAUGGUAACGCGUCUCCCUCCUAAGGAGAAGACUGCGGGUUCGAGUCCCGUACGGAACG
# Variants of: B1
# Assay: yeast fitness relative to wild type (ratio to wild type); higher = fitter; tRNA-Arg(CCU), competitive growth, 37 C, YPD
# How it was run: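 Start and end populations of a pooled competition were compared by 100-nucleotide paired-end sequencing of gene amplicons. The Saccharomyces cerevisiae strains carried tRNA-Arg(CCU) gene variants at the native genomic locus, synthesised with a 3% per-site mutation rate at 69 sites, and competed in YPD at 37°C for 24 hours in six parallel replicates. Darwinian fitness relative to wild type was based on the change in genotype frequencies. Genotypes required ≥ 100 starting reads, and estimates < 0.5 were set to 0.5.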
row,Variant,yeast fitness
1,U7A U28A,0.605
2,U7A U28A A69C,≤ 0.5
3,U7A U28A C61U U64A,≤ 0.5
4,U7A U28C,0.711
5,U7A U28C C62G,≤ 0.5
6,U7A U28G C30A G52A A69U,0.607
7,U7A U32A A42U C60A,0.619
8,U7A U32C A65G,0.558
9,U7A U32C C33G,≤ 0.5
10,U7A U32G A37U C49U,0.642
11,U7A U32G U35A,≤ 0.5
12,U7A U35C G41C A70U,≤ 0.5
13,U7A U47A A65G,0.523
14,U7A U47C,0.785
15,U7A U47C A69C,0.601
16,U7A U53C,0.604
17,U7A U54A U59C U64C,≤ 0.5
18,U7A U54C,0.734
19,U7A U64A,0.837
20,U7C,1.01
21,U7C A14C,0.679

row,Variant,yeast fitness
1,U7C A14C A21C C46A,≤ 0.5
2,U7C A14C A70C,0.594
3,U7C A14C G51A,≤ 0.5
4,U7C A14G,0.86
5,U7C A14G C22G,≤ 0.5
6,U7C A14G C29U C31U C33U C49U,≤ 0.5
7,U7C A14G G17A,0.531
8,U7C A14G G17A A69U A70U,0.594
9,U7C A14G G23A G25A A36U A43U,≤ 0.5
10,U7C A14G G25A A43G A69C,≤ 0.5
11,U7C A14U A65C,≤ 0.5
12,U7C A14U C24G C30U A43G,≤ 0.5
13,U7C A14U G25C G39U C62G A65U,≤ 0.5
14,U7C A15C A40G A57G,0.649
15,U7C A15C A40G U53G,≤ 0.5
16,U7C A15C G25A G38A A45G G52A C61G,≤ 0.5
17,U7C A15C G38A A45G G52A C61G,0.558
18,U7C A15C G38A A45G G52A C61G C66U,≤ 0.5
19,U7C A15G,0.793
20,U7C A15G A20U C24G U35C A36C C61A,≤ 0.5
21,U7C A15G A20U C24G U35C A36C C66U,≤ 0.5

row,Variant,yeast fitness
1,U7C A15G C61G C66U A69U,≤ 0.5
2,U7C A15G G17A,≤ 0.5
3,U7C A15G G18C C49U,≤ 0.5
4,U7C A15G G51C A57U,≤ 0.5
5,U7C A15U C49U C62U,0.673
6,U7C A15U G39A,0.623
7,U7C A20C A69C,0.615
8,U7C A20C C34A G63C,≤ 0.5
9,U7C A20G,0.819
10,U7C A20G A69C,0.594
11,U7C A20G C30A,≤ 0.5
12,U7C A20G C31U A43G U59A,≤ 0.5
13,U7C A20G U32G,≤ 0.5
14,U7C A20U,0.722
15,U7C A21C,0.606
16,U7C A21C C34U C49U A69U,≤ 0.5
17,U7C A21G C29A G48C,0.555
18,U7C A21G C33G C60U,≤ 0.5
19,U7C A21G C49U,0.722
20,U7C A21U,0.769
21,U7C A21U C22A,≤ 0.5

row,Variant,yeast fitness
1,U7C A21U C22A C49U G50C A69U,≤ 0.5
2,U7C A21U C55A,0.586
3,U7C A36C A57U C61A C66A,≤ 0.5
4,U7C A36C A57U C61A C66G,0.537
5,U7C A36C C61G C66U A69U,≤ 0.5
6,U7C A36G A43U,0.535
7,U7C A36G A45U,0.569
8,U7C A36U G50C C60A G63A,≤ 0.5
9,U7C A37C,0.862
10,U7C A37C A40C A45U A57C A70U,0.555
11,U7C A37G,0.666
12,U7C A37G A42C C49G C61U,0.504
13,U7C A37U G39C A43U C55G,≤ 0.5
14,U7C A40G,0.822
15,U7C A40U,0.793
16,U7C A40U A42U U54A U64G,≤ 0.5
17,U7C A42C G58A,≤ 0.5
18,U7C A42C U53A,≤ 0.5
19,U7C A42U,0.728
20,U7C A43C,0.88
21,U7C A43C A57G U59C A70G,≤ 0.5
